From PubChem
Only some compounds are listed: those with a hit (about 1.7% of all), similar ones and a draw of the others.
Beta2AR agonist: agonists of human beta-2 adrenergic receptor inducing internalization; Am2.2-beta2AR cells, FAP receptor internalization, flow cytometry; response, % (no concentration beside the values); 340,000 tested, 0.43% active;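 active = response above a set limit, near 3 SD of response in nonfluorescent compounds, cut at about 42% in these data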
CXCR6 block: CXCR6 (human) receptor inhibition. O00574. CHO-K1 PathHunter CXCR6 beta-arrestin, luminescence. inhibition, % at 20 µM. 360,000 tested, 0.36% active. AID 602244; in the data active = inhibition above about 34%, passing the limit was not always enough;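 note: antagonist mode with CXCL16 agonist at 10 nM final; 0% = 10 nM CXCL16 with DMSO and 100% = unstimulated wells without agonist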
Target sequence (O00574 whole entry, looked up): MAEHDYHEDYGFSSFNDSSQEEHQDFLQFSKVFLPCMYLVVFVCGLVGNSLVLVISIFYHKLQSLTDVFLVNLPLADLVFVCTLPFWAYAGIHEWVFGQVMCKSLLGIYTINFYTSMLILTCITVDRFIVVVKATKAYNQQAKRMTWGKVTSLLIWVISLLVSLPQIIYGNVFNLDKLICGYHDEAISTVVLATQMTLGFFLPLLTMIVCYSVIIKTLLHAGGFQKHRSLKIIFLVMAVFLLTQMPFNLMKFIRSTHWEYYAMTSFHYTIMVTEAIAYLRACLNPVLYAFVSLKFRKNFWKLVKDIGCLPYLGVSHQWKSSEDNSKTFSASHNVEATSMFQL
APJ agonist: agonists of human APJ apelin receptor; P35414; CHO-K1 APJ PathHunter beta-arrestin, luminescence; 0% DMSO wells, 100% apelin; activation, % at 20 µM; 330,000 tested, 0.11% active;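 active = activation more than six SD over the plate average, tested at 20 µM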;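 note: 0% = DMSO alone and 100% = apelin-13 at 10 nM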
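Assay system: engineered CHO-K1 APJ arrestin reporter cells; Amount: 1000 CHO-K1 reporter cells seeded per well; Dosing: one dose, 20 µM compound, 1% DMSO; Times: compound stimulation 90 min at 25 °C, detection 60 min; Measured by: luminescent beta-gal fragment complementation, chemiluminescent substrate; Read-out: APJ–arrestin association signal; Controls: DMSO vs Apelin-13 10 nM.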
APJ antagonist: antagonists of human APJ apelin receptor. P35414. CHO-K1 APJ beta-arrestin complementation, luminescence. inhibition, % at 20 µM. 330,000 tested, 0.32% active. AID 2521;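 active = inhibition above about 40% at 20 µM, limit read from the data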;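 note: cells challenged with 10 nM apelin-13 agonist together with compound; plate controls were apelin-13 plus DMSO wells for no effect and DMSO wells lacking apelin-13 for full effect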
PfGluPho inh: PfG6PD (Plasmodium falciparum) enzyme inhibition; PfGluPho enzyme, NADPH resazurin-diaphorase fluorescence; inhibition, % at 20 µM; 350,000 tested, 0.78% active; AID 504690;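 active = inhibition reaching at least a set limit at 20 µM in the primary screen, cut at about 59% in these data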;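 note: 0% = DMSO wells with substrate and 100% = DMSO wells lacking glucose-6-phosphate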
CCR6 antag: antagonists of human CCR6 receptor. CHO-K1 CCR6 PathHunter beta-arrestin, luminescence, CCL20-stimulated. inhibition, % at 20 µM. 340,000 tested, 0.49% active;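 active = compounds whose inhibition of the agonist-driven luminescence signal at 20 µM reaches about 50%, limit read from the data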;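 note: cells stimulated with CCL20 at 14 nM final; plate controls were DMSO with CCL20 for no effect and DMSO without agonist for full effect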
Active calls of the source: *; x = no result given.

SMILES	Beta2AR agonist	CXCR6 block	APJ agonist	APJ antagonist	PfGluPho inh	CCR6 antag
O=C(Cc1ccc(Cl)c(Cl)c1)N1CCOCC1	-10	-1	-4	6	-1	6
Cc1ccc(-n2sc3ccccc3c2=O)cc1S(=O)(=O)N1CCCCC1	5	20	2	-12	127*	55*
CC1CCc2c(sc3nc(C(C)(C)C)nc(N4CCN(C(=O)CCl)CC4)c23)C1 (stereo unspecified)	50*	-1	8	-1	28	13
CC(=O)NC(=S)NNC(=O)CCc1ccccc1	17	17	-4	23	9	-1
O=[N+]([O-])c1ccc2nc(NN=Cc3ccc(O)cc3)sc2c1	17	55*	x	x	15	78*
CCOc1ccc2nc(NC(=O)CSC3=NCCS3)sc2c1	3	-8	-5	15	-13	-20
Nc1cc2nsnc2cc1Br	4	4	-1	-12	99*	-3
Cc1cc2c(=O)n(Cc3ccco3)c(SCC(=O)c3ccc(Cl)s3)nc2s1	52*	3	-4	23	10	13
Cn1c(=N)n(CC(O)c2ccco2)c2ccccc21 (stereo unspecified)	4	-5	3	16	13	6
CCc1nnc(NS(=O)(=O)c2ccc(NS(=O)(=O)c3ccccc3[N+](=O)[O-])cc2)s1	1	-30	-2	3	-19	-2
O=C(/C=C/c1ccc2c(c1)OCO2)NCCSCc1cccc(Cl)c1	44*	0	-4	3	-5	19
O=C(O)c1cccc(-n2sc3ccccc3c2=O)c1	-1	-25	6	-14	114*	-15
O=C(CCNS(=O)(=O)c1ccccc1)OCC(=O)c1ccc(Cl)cc1	1	7	-1	16	-5	12
COCCn1c(-c2ccc(OC)cc2)nc2ccccc21	-11	0	-5	10	10	4
O=C(NNc1c2ccccc2nc2ccccc12)C12CC3CC(CC(C3)C1)C2	45*	-19	-2	12	16	2
CCCc1c(C(=O)N/N=C(\C)CCc2ccccc2)nnn1-c1nonc1N	-21	1	11	-21	-8	17
COc1cc(/C=C2/C(=O)N(c3ccc(Br)cc3)N=C2C)cc([N+](=O)[O-])c1O	x	x	-10	48*	x	x
O=C(CCc1ccccc1)NNC(=S)NC(=O)c1ccccc1	-2	26	-3	24	-1	69*
C=C1C(=O)[C@@]23[C@H](O)C[C@@H]4C(C)(C)CC[C@H](O)[C@@]4(C)[C@@H]2CC[C@@H]1[C@H]3O	46*	12	1	16	-14	18
COc1ccccc1NC(=O)c1ccc(NC(=O)COC(=O)c2cncc(Br)c2)cc1	-4	-1	-1	14	12	-1
CN1C(=CC=C2C=C(I)C(=O)C(I)=C2)C(C)(C)c2ccccc21	39	45*	x	x	-106	73*
CC(=O)c1cccc(-c2ccnc3c2CC(C(=O)Nc2ccc4c(c2)OCO4)O3)c1 (stereo unspecified)	x	1	x	x	x	x
C[C@H](CO)N1C[C@H](C)[C@H](CN(C)C(=O)c2ccc3ccn(C)c3c2)OCc2cnnn2CCCC1=O	x	-1	x	x	-6	x
O=C(NNc1c2ccccc2nc2ccccc12)c1ccccc1O	53*	26	-5	27	6	43
CCN(CC)c1ccc2cc(C(=O)NNC(=O)c3ccc(S(=O)(=O)N4CCCCC4)cc3)c(=O)oc2c1	10	19	x	x	-12	69*
SMILES	Beta2AR agonist	CXCR6 block	APJ agonist	APJ antagonist	PfGluPho inh	CCR6 antag
CC1(C(=O)NCc2ccc(Cl)cc2)CCN1C(=O)c1cccc(F)c1 (stereo unspecified)	x	0	x	x	x	x
O=[N+]([O-])c1ccc(C=Nc2ccc(Cl)c([N+](=O)[O-])c2)s1	26	0	-1	-33	x	x
Cc1ccc(NS(=O)(=O)c2cc([N+](=O)[O-])ccc2NNC(=S)Nc2cccc(Cl)c2)c(C)c1	-17	58*	x	x	4	81*
CN(CC(=O)Nc1cc(Cl)cc(Cl)c1)Cc1cccs1	3	-8	-3	6	-4	15
Oc1cc2c(cc1O)[C@@H](c1ccccc1)CNCC2	3	0	x	x	69*	3
CN1CSC2=C(C#N)C(c3cccc(OCc4ccccc4)c3)CC(=O)N2C1 (stereo unspecified)	-4	-7	0	9	92*	2
COc1ccc(CCNC(=O)COC(=O)Cc2cccc3ccccc23)cc1	3	-2	5	-3	8	8
Cc1cc(C)c2nc(Cl)c(CN(Cc3ccco3)C(=O)Nc3ccccc3C)cc2c1	42*	10	-5	12	11	9
O=C(Nc1cccc(-c2ccc(N3CCCCC3)nn2)c1)c1ccco1	14	-4	10	-15	-9	19
CC1(C)CCCC2(C)C1CCC1(C)OC(=O)CCC12 (stereo unspecified)	x	-8	x	x	x	x
C=CCNc1sc(C(=O)c2ccccc2)c(N)c1C#N	-6	1	-2	25	-9	-2
CCOC(=O)CSC1=NC(=O)/C(=C/c2ccc(OC)cc2)S1	69*	39	5	-1	45	54*
Cc1cc(C(=O)NC2CCCc3c2cnn3-c2ccc(C(C)(C)C)cc2)nn1C (stereo unspecified)	8	-8	20	-43	10	-1
COc1ccccc1/C=C/c1ccc2cccc(O)c2n1	6	34	-8	39	1	63*
Cc1[nH]n(-c2ccccc2)c(=O)c1/C=N/N1C(=O)c2ccc3c4c(ccc(c24)C1=O)CC3	-6	38*	3	-12	8	x
[O-]/[N+](=C\c1ccncc1)c1ccc(Br)cc1	6	4	-3	-4	91*	18
COc1cc(/C=C2\SC(=S)N(c3cccnc3)C2=O)ccc1O	10	65*	-9	53*	-9	75*
CNC(=O)c1nc[nH]c1C(=O)NC	7	-8	1	5	10	1
Cc1cccn2c(=O)c3cc(C(=O)NC4CCCC4)c(=N)n(CC4CCCO4)c3nc12 (stereo unspecified)	-45	15	-4	5	5	13
COCCN1C(=O)c2ccccc2C1c1nc2ccccc2[nH]1 (stereo unspecified)	x	-5	x	x	x	x
O=[N+]([O-])c1cccc(C=NNc2ccc3ccccc3n2)c1O	4	37*	x	x	25	60*
CCOc1ccc(/C=C/C2=NNC(=O)CC2)cc1	-5	-6	-1	-9	-11	13
